Measurements from ChEMBL document CHEMBL1140972, “Synthesis and structure-activity relationship of 3-phenylquinoxaline 1,4-di-N-oxide derivatives as antimalarial agents” (Eur J Med Chem, 2008).

Experiments:
[1] = Selectivity index, ratio of IC50 for human KB cells to IC50 for chloroquine-resistant Plasmodium falciparum K1; assay type: toxicity, cell-based; conditions: read-out: Ratio IC50
Method in brief: (§1)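 KB IC50 divided by the parasite IC50 (K1 or 3D7). KB cells seeded at 4×10^4 cells/mL in RPMI 1640 with 10% heat-inactivated FCS and grown 24 h. Triplicate dilution series then added for 72 h. AlamarBlue for 2–4 h, fluorescence ex 530/em 585 nm, IC50 by curve fit. Podophyllotoxin as positive control.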

[2] = Selectivity index, ratio of IC50 for human KB cells to IC50 for chloroquine-sensitive Plasmodium falciparum 3D7; assay type: toxicity, cell-based; conditions: read-out: Ratio IC50; method in brief: as §1
[3] = test system: Plasmodium falciparum; test: Antimalarial activity after 48 hrs against chloroquine-sensitive Plasmodium falciparum 3D7 by [3H]hypoxanthine uptake; assay type: functional, organism-based
Method in brief: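 Asynchronous culture (65-75% rings, 0.5% parasitemia, 2.5% final hematocrit) in RPMI 1640 with 0.5% Albumax II, 0.2% glucose, 0.03% L-glutamine and 5 µM hypoxanthine. Triplicate wells with a 3-fold series of 10.0–0.0412 µg/mL; final DMSO ≤0.01%. 37 °C, 5% CO2: 24 h, then 0.2 µCi/well [3H]hypoxanthine for a further 24 h. Frozen, harvested, scintillation-counted. IC50 from curve fit; mean of 2–3 experiments.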

[4] = Resistant index, ratio of IC50 for chloroquine-resistant Plasmodium falciparum K1 to IC50 for chloroquine-sensitive Plasmodium falciparum 3D7; assay type: functional
Method in brief: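 IC50 against K1 divided by IC50 against 3D7 (drug-sensitive NF54 clone). Both from [3H]-hypoxanthine incorporation over 48 h: asynchronous cultures at 0.5% parasitemia, 2.5% hematocrit, 3-fold dilutions 10.0–0.0412 µg/mL in triplicate. Label added at 24 h. Means of 2–3 independent experiments.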

[5] = test system: KB; test: Cytotoxicity against human KB cells after 48 hrs by alamar blue assay; assay type: cell-based
[6] = test system: Plasmodium falciparum; test: Antimalarial activity after 48 hrs against chloroquine-resistant Plasmodium falciparum K1 by [3H]hypoxanthine uptake; assay type: functional, organism-based
Method in brief: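 Asynchronous P. falciparum K1 culture (65-75% ring stage, 0.5% parasitemia; chloroquine, pyrimethamine, cycloguanil resistant) at 2.5% hematocrit in RPMI 1640 with 0.5% Albumax II, glucose, L-glutamine, 5 µM hypoxanthine. Triplicate 3-fold dilutions 10.0–0.0412 µg/mL, DMSO ≤0.01% final, 37 °C, 5% CO2. [3H]-hypoxanthine (0.2 µCi/well) added at 24 h, incorporation counted after further 24 h. IC50 by curve fit, 2–3 experiments.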

Work on `N#Cc1c(-c2ccc(OC(F)(F)F)cc2)[n+]([O-])c2ccccc2[n+]1[O-]` yielded a selectivity ratio [1] of 10.3, a selectivity ratio [2] of 2.17 and an IC50 [3] of 1270 nM. The Ratio IC50 [4] was 0.21, the IC50 [5] was 2760 nM and the IC50 [6] was 270 nM.

`Cc1ccc2c(c1)[n+]([O-])c(C#N)c(-c1ccc(Cl)cc1)[n+]2[O-]` showed a selectivity ratio [1] of 49.5, a selectivity ratio [2] of 19.3 and an IC50 [3] of 480 nM. It also gave a Ratio IC50 [4] of 0.39, an IC50 [5] of 9250 nM and an IC50 [6] of 190 nM.
